Assay results from ChEMBL document CHEMBL4033780, “Lipidated Brartemicin Analogues Are Potent Th1-Stimulating Vaccine Adjuvants” (J Med Chem, 2018).
Active and inactive are the calls of the source. No cut-off for these calls is given here.

How the values were obtained:
[1] = test system: BMDM; assay: Immunostimulatory activity in mincle-/- C57BL/6 mouse GM-CSF derived BMDM assessed as increase in MIP2 release at […] after 24 hrs by sandwich ELISA method; format: functional, cell-based
Outline: (§1)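 Wild-type or Mincle−/− C57BL/6 bone marrow was cultured 8 days with GM-CSF 50 ng/mL in complete RPMI. Macrophages were detached with Acutase and seeded on ligand-coated plates (0.1 or 1 nmol/well); LPS 100 ng/mL was used as comparator. Supernatant was taken at 24 h and TNF, IL-6, IL-1β and MIP-2 measured by sandwich ELISA. Representative of three experiments in triplicate (±SD).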

[2] = test system: T1, C-type lectin domain family 4 member E (Homo sapiens), Q9ULY5 [R183A]; assay: Agonist activity at human mincle R183A mutant expressed in NFAT-GFP reporter cells up to 3000 pmol after 18 hrs by flow cytometric analysis; format: cell-based
T1 sequence (whole entry): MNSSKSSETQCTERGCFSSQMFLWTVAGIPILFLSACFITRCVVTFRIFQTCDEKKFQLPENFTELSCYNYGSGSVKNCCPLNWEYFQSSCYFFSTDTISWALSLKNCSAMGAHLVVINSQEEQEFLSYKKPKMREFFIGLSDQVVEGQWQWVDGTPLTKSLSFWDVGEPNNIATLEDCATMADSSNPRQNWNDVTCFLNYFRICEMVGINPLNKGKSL
Outline: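 The hMincle R183A mutant, made by site-directed mutagenesis, was retrovirally introduced into 2B4 NFAT-GFP cells expressing FcRγ only. Cells were stimulated on plates coated with increasing ligand amounts for 18 h, and NFAT-GFP was read by flow cytometry. Mean of two independent experiments in duplicate (±SEM).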

[3] = organism: Mus musculus; assay: Adjuvant activity in immunized C57BL/6 mouse assessed as footpad swelling at 0.3 umol treated with ovalbumin for 7 days followed by stimulation with OVA for 7 days measured 24 to 48 hrs post OVA challenge; format: functional
[4] = Toxicity in Atlantic horseshoe crab blood limulus amebocyte lysate by chromogenic endotoxin test; conditions: limulus polyphemus
Outline: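 Endotoxin was measured by chromogenic Limulus amebocyte lysate assay at a sensitivity of ≤0.1 EU/mL.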

[5] = organism: Mus musculus; assay: Adjuvant activity in immunized C57BL/6 mouse assessed as increase in OVA-specific IgG2c production in serum at 0.3 umol treated with ovalbumin for 7 days followed by stimulation with OVA for 7 days and restimulation with OVA measured 24 to 48 hrs post OVA challenge relative to control; format: functional
[6] = test system: BMDM; assay: Immunostimulatory activity in mincle-/- C57BL/6 mouse GM-CSF derived BMDM assessed as increase in IL-1beta release at […] after 24 hrs by sandwich ELISA method; format: functional, cell-based; outline: as §1

CCCCCCCCCCCCCCCCCCOc1ccc(C(=O)OC[C@H]2O[C@H](O[C@H]3O[C@H](COC(=O)c4ccc(OCCCCCCCCCCCCCCCCCC)cc4O)[C@@H](O)[C@H](O)[C@H]3O)[C@H](O)[C@@H](O)[C@@H]2O)c(O)c1
Activity [1]: inactive | Activity [2]: inactive | Activity [3]: inactive | Activity [4]: <= 0.1 EU/ml | fold change (FC) [5]: 3 | Activity [6]: inactive
